Measured values as given in ChEMBL document CHEMBL1129271, “Synthesis and biological evaluation of certain alkenyldiarylmethanes as anti-HIV-1 agents which act as non-nucleoside reverse transcriptase inhibitors” (J Med Chem, 1996).
Active and inactive are the calls of the source. The rule behind the calls is not given here.

Experiments:
CCRF-CEM [1] = assay: The compound was evaluated for prevention of the cytopathic effect of HIV-1 for cytopathicity of HIV-1RF in CEM-SS cells.; format: functional, cell-based; settings: Homo sapiens
Method in brief: (§1)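 XTT-based microtiter assay of protection from HIV-1 cytopathic effect in CEM-SS cells, read as percent of uninfected drug-free control. EC50 is the concentration giving 50% protection in infected cultures. IC50 is the concentration giving 50% death of mock-infected cells. Values are averages of at least two determinations. Results were confirmed by supernatant RT and p24 levels.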

CCRF-CEM [2] = assay: The compound was tested for cytotoxicity in CEM-SS cells for mock-infected CEM cells.; format: functional, cell-based; settings: Homo sapiens; method in brief: as §1
CCRF-CEM [3] = assay: (§2) The compound was evaluated for prevention of the cytopathic effect of HIV-1 for cytopathicity of HIV-1RF in CEM-SS cells; NA= not active; format: functional, cell-based, Homo sapiens; method in brief: as §1
CCRF-CEM [4] = assay: 50% cytotoxic concentration for mock-infected CEM cells; format: functional, cell-based; settings: Homo sapiens; method in brief: as §1
[5] = (§3) The therapeutic index of the compound is evaluated.; settings: read-out: IC50/EC50
CCRF-CEM [6] = assay: as §2; format: functional, cell-based; settings: Homo sapiens; method in brief: as §1
[7] = as §3; format: functional

CCCCCCCCCC=C(c1cc(Br)c(OC)c(C(=O)OC)c1)c1cc(Br)c(OC)c(C(=O)OC)c1
EC50 (CCRF-CEM [1]): > 30 µM | IC50 (CCRF-CEM [2]): > 30 µM

CCCCCC=C(c1cc(Br)cc(C(=O)OC)c1OC)c1cc(Br)cc(C(=O)OC)c1OC
EC50 (CCRF-CEM [3]): Not Active | IC50 (CCRF-CEM [2]): 44 µM

CCCCCC=C(c1cc(Cl)c(OC)c(C(=O)NC)c1)c1cc(Cl)c(OC)c(C(=O)NC)c1
EC50 (CCRF-CEM [3]): Not Active | IC50 (CCRF-CEM [4]): 21 µM

CCCCCC=C(c1cc(Cl)c(OC)c(C(N)=O)c1)c1cc(Cl)c(OC)c(C(N)=O)c1
EC50 (CCRF-CEM [3]): Not Active | IC50 (CCRF-CEM [4]): 31 µM

CCCCCC=C(c1cc(Br)c(O)c(C(=O)O)c1)c1cc(Br)c(O)c(C(=O)O)c1.N.N
EC50 (CCRF-CEM [3]): Not Active | IC50 (CCRF-CEM [2]): 150 µM

COC(=O)c1cc(C(=CCCBr)c2cc(Cl)c(OC)c(C(=O)OC)c2)cc(Cl)c1OC
EC50 (CCRF-CEM [1]): 8 µM | IC50 (CCRF-CEM [2]): 18 µM | selectivity ratio [5]: 2.2

CCCCCC=C(c1cc(Cl)c(O)c(C(=O)NO)c1)c1cc(Cl)c(O)c(C(=O)NO)c1
EC50 (CCRF-CEM [3]): Not Active | IC50 (CCRF-CEM [2]): 37 µM

CCCCCC=C(c1cc(Cl)c(OC)c(C(=O)O)c1)c1cc(Cl)c(OC)c(C(=O)O)c1
NA (CCRF-CEM [6]): inactive | IC50 (CCRF-CEM [4]): 84 µM

CCCCCC=C(c1cc(Cl)c(OC)c(C(=O)N(C)C)c1)c1cc(Cl)c(OC)c(C(=O)N(C)C)c1
EC50 (CCRF-CEM [3]): Not Active | IC50 (CCRF-CEM [4]): 21 µM

CCCCCC=C(c1cc(Cl)c(O)c(C(=O)O)c1)c1cc(Cl)c(O)c(C(=O)O)c1
EC50 (CCRF-CEM [1]): > 91.5 µM | IC50 (CCRF-CEM [4]): > 91.5 µM

CCCCCCCCCCCCCCCC=C(c1cc(Br)c(OC)c(C(=O)OC)c1)c1cc(Br)c(OC)c(C(=O)OC)c1
EC50 (CCRF-CEM [1]): > 28 µM | IC50 (CCRF-CEM [2]): > 28 µM

CCCCCC=C(c1cc(Cl)c(OC)c(C(=O)OC)c1)c1cc(Cl)c(OC)c(C(=O)OC)c1
EC50 (CCRF-CEM [1]): 16 µM | IC50/EC50 [7]: > 1.8 | IC50 (CCRF-CEM [4]): > 29.1 µM
